Source: ChEMBL document CHEMBL1137574, “Synthesis and structure-activity relationship for a novel class of potent and selective carbamate-based inhibitors of hormone selective lipase with acute in vivo antilipolytic effects” (J Med Chem, 2007)
The source made the active and inactive calls. The calls are words filed in the database; no cut-off is given here.

Key:
[1] = Oral bioavailability in Sprague-Dawley rat at 2.2 mg/kg, po; type: ADME, organism-based; conditions: in vivo
Procedure, shortened: (§1)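 Rat PK study, one rat per time point. Dosed i.v. and p.o. by gavage in 10% hydroxypropyl cyclodextrin in phosphate buffer pH 7.0; one compound was given in 20% Tween 80 plus 5% glucose in phosphate buffer pH 7.0. Plasma was diluted 1:1 with 10% methanol and centrifuged, then quantified by turbulent-flow chromatography–MS/MS against plasma calibration curves spanning 10-3000 ng/mL.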

[2] = biological target: T1, Pancreatic triacylglycerol lipase (Homo sapiens) (UniProt P16233); assay: Inhibition of Pancreatic lipase
T1 sequence (whole entry): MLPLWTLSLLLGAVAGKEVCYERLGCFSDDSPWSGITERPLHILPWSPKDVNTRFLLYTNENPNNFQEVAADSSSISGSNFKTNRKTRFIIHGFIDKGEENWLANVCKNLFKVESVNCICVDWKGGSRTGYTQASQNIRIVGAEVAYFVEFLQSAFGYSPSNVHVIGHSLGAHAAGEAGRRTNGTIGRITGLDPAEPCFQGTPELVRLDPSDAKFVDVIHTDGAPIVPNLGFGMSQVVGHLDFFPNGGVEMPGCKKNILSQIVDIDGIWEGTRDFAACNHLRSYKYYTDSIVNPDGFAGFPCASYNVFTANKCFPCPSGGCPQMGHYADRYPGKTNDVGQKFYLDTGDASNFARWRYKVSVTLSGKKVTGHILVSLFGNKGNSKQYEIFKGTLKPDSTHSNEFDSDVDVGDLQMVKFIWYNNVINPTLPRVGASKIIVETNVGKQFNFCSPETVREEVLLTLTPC
Procedure, shortened: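 Lipase inhibition (pancreatic, bovine lipoprotein, human hepatic) used a fluorochrome (NBD)-labelled triacylglyceride substrate. Inhibitor at six concentrations, 5-fold dilutions from a maximum of 100 µM, each point the mean of two measurements. IC50 from sigmoidal variable-slope nonlinear regression.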

Cytochrome P450 1A2 = biological target: T2, Cytochrome P450 1A2 (Homo sapiens, UniProt P05177); assay: Inhibition of CYP1A2 in human liver microsome; type: ADME; conditions: microsomes
T2 sequence (P05177 whole entry): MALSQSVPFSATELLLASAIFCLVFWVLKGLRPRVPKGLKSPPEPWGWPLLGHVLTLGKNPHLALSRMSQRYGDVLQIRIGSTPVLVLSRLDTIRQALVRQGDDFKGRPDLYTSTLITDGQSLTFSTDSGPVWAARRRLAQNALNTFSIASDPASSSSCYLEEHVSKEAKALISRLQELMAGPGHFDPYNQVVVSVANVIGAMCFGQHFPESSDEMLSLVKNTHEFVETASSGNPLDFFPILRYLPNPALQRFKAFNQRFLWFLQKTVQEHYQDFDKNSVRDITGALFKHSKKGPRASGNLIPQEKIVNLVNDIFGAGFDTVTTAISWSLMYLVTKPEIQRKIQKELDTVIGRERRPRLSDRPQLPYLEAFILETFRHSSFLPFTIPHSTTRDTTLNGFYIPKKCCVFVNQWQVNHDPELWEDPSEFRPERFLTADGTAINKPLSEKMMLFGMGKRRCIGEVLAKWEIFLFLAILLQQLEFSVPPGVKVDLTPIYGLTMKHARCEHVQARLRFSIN
Procedure, shortened: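 Pooled human liver microsomes (0.1 mg, ≥15 donors) incubated 10 min at 37 °C with 1 mM NADPH and test compound at 20 µM, in triplicate. Substrates at Km: CYP1A2, 14C-phenacetin 40 µM; CYP2D6, 14C-dextromethorphan 3 µM. Conversion read by charcoal extraction then scintillation counting of the supernatant.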

[3] = Cmax in Sprague-Dawley rat at 1.1 mg/kg, iv and 2 mg/kg, po; type: ADME, organism-based; conditions: in vivo; procedure, shortened: as §1
[4] = Clearance in Sprague-Dawley rat at 1.1 mg/kg, iv and 2.2 mg/kg, po; type: ADME, organism-based; conditions: in vivo; procedure, shortened: as §1
[5] = Oral bioavailability in Sprague-Dawley rat at 2.4 mg/kg, po; type: ADME, organism-based; conditions: in vivo
Procedure, shortened: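 Male Sprague-Dawley rats, 12 weeks old, dosed by oral gavage and i.v. in 10% hydroxypropyl cyclodextrin in phosphate buffer pH 7.0, with one rat per time point. Plasma was diluted 1:1 in 10% methanol, centrifuged and quantified by turbulent-flow chromatography–tandem MS against plasma calibration curves (10-3000 ng/mL).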

[6] = Clearance in Sprague-Dawley rat at 1.2 mg/kg, iv and […] mg/kg, po; type: ADME, organism-based; conditions: in vivo
[7] = Cmax in Sprague-Dawley rat at 1.2 mg/kg, iv and […] mg/kg, po; type: ADME, organism-based; conditions: in vivo, 2.4 mg/kg
Acetylcholinesterase = Acetylcholinesterase (Homo sapiens, UniProt P22303); assay: Inhibition of acetylcholine esterase
Acetylcholinesterase, sequence (P22303 whole entry): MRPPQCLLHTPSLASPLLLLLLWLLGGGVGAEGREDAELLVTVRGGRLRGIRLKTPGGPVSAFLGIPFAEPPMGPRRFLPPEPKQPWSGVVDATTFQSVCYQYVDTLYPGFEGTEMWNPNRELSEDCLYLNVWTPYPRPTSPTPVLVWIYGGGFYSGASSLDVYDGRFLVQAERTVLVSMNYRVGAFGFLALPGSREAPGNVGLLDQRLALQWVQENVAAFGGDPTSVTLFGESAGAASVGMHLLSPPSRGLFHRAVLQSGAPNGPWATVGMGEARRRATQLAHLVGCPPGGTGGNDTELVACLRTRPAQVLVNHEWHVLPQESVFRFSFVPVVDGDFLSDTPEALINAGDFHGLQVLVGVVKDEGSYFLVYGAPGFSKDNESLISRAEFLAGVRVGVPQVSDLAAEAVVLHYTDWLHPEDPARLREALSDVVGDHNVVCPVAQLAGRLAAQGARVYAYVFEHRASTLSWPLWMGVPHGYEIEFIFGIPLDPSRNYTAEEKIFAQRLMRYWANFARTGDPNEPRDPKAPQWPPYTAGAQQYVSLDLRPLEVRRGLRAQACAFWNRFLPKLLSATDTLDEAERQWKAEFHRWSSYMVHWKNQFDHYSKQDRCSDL
Procedure, shortened: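 Acetylcholinesterase activity measured with acetylthiocholine substrate. Inhibitor at six concentrations in 5-fold steps from a maximum of 100 µM, duplicate measurements averaged. IC50 from variable-slope sigmoidal dose-response fit.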

What does the source list for `O=C(Oc1ccc(Oc2ccc(C(F)(F)F)cn2)cc1)N1CCC(CO)CC1`?
bioavailability [1]: 10%; Activity [2]: inactive; Activity (Cytochrome P450 1A2): Not Active; Cmax [3]: 60 ng/mL; clearance [4]: 46 mL/min/kg

Which bioavailability [5] does the source give for `O=C(Oc1ccc(Oc2ccc(C(F)(F)F)cn2)cc1)N1CCC(O)CC1` here?
Its bioavailability is 56%.

What about the clearance [6] of the same compound?
Its clearance is 9 mL/min/kg.

And the Cmax [7]?
The Cmax was 1220 ng/mL.

And the Activity [2]?
The Activity was “inactive”.

And the Activity (Cytochrome P450 1A2)?
The Activity was “Not Active”.

And the IC50 (Acetylcholinesterase)?
Its IC50 is over 50 µM.
